Laboratory results published in ChEMBL document CHEMBL4406881, “Design, synthesis and biological evaluation of benzoylacrylic acid shikonin ester derivatives as irreversible dual inhibitors of tubulin and EGFR” (Bioorg Med Chem, 2019).
pIC50: −log10 of the molar value. Active and inactive are the calls of the source. The rule behind the calls is not given here.

Columns and labels:
A549 [1] = assay: Induction of apoptosis in human A549 cells assessed as low mitochondrial membrane potential at 4 uM after 12 hrs by JC-1 staining-based flow cytometric analysis (reference value: 6.3%); type: functional
A549 [2] = assay: Cell cycle arrest in human A549 cells assessed as accumulation at S phase at 8 uM after 12 hrs by RNAse A/ PI staining based flow cytometric analysis (reference value: 19.66%); type: functional
Method in brief: (§1)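 A549 cells at 5.0×10^4 per well were grown 12 h at 37 °C. Treatment was 0, 2, 4 or 8 µM for 24 h, or 8 µM for 0, 12, 24 or 36 h. Cells were fixed in 70% ethanol at −20 °C for at least 12 h, then stained in PBS with 0.1 mg/mL RNase A and 5 µg/mL PI. At least 10,000 events per sample were collected by flow cytometry to give G0/G1, S and G2/M percentages.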

A549 [3] = assay: Cell cycle arrest in human A549 cells assessed as accumulation at G2/M phase at 4 uM after 24 hrs by RNAse A/ PI staining based flow cytometric analysis (reference value: 9.47%); type: functional; method in brief: as §1
A549 [4] = assay: Induction of G2/M cell cycle arrest in human A549 cells assessed as increase in CDK1 expression at 2 to 8 uM by immunoblot analysis; type: functional, cell-based
Method in brief: (§2)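 A549 lysates in RIPA buffer with protease inhibitors were run on SDS-PAGE and blotted to PVDF. Membranes were probed overnight at 4 °C with primary antibody at 1:1000, then secondary antibody at 1:3000-1:5000 for 1 h, and detected by ECL. Band intensity was normalised to GAPDH. Results are mean ± S.E.M. from three independent experiments.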

A549 [5] = assay: Induction of apoptosis in human A549 cells assessed as reduction in Bcl-2 expression at 2 to 8 uM after 24 hrs by Western blot analysis; type: functional, cell-based
Method in brief: (§3)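 A549 cells in 6-well plates were lysed in RIPA buffer with protease inhibitors on ice for 30 min and cleared at 4 °C. Protein was quantified by BCA, run on SDS-PAGE and transferred to PVDF. Membranes were blocked with milk, probed with primary antibody (1:1000) overnight at 4 °C, then secondary antibody (1:3000-1:5000) 1 h at RT. Detection by ECL; band densitometry normalised to GAPDH (β-actin also used). Three independent experiments.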

[6] = Cytotoxicity against human LO2 cells assessed as reduction in cell viability after 24 hrs by MTT assay; type: cell-based, L02
Method in brief: (§4)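 MTT colorimetric assay. Cells in log phase in medium with 10% FBS were seeded at 10⁴ cells/well and left overnight at 37 °C, 5% CO₂ to reattach. Compounds were added at 0.1, 1, 10 and 100 μM in 10% FBS for 24 h. IC50 reported as mean ± SD of three independent experiments.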

A549 [7] = assay: Cell cycle arrest in human A549 cells assessed as accumulation at G2/M phase at 8 uM after 36 hrs by RNAse A/ PI staining based flow cytometric analysis (reference value: 12.65%); type: functional; method in brief: as §1
A549 [8] = assay: Induction of apoptosis in human A549 cells assessed as reduction in caspase-9 expression at 2 to 8 uM after 24 hrs by Western blot analysis; type: functional, cell-based; method in brief: as §3
A549 [9] = assay: Antitumour activity in ip dosed Balb/c mouse xenografted with human A549 cells assessed as increase in mouse survival at 2 to 4 mg/kg, ip administered once every two days for 32 days; type: functional, organism-based
A549 [10] = assay: Induction of apoptosis in human A549 cells assessed as low mitochondrial membrane potential at 8 uM after 12 hrs by JC-1 staining-based flow cytometric analysis (reference value: 6.3%); type: functional
A549 [11] = assay: Cell cycle arrest in human A549 cells assessed as accumulation at S phase at 8 uM after 36 hrs by RNAse A/ PI staining based flow cytometric analysis (reference value: 19.66%); type: functional; method in brief: as §1
A549 [12] = assay: Cell cycle arrest in human A549 cells assessed as accumulation at G2/M phase at 8 uM after 24 hrs by RNAse A/ PI staining based flow cytometric analysis (reference value: 12.65%); type: functional; method in brief: as §1
A549 [13] = assay: Induction of apoptosis in human A549 cells assessed as high mitochondrial membrane potential at 4 uM after 12 hrs by JC-1 staining-based flow cytometric analysis (reference value: 90.6%); type: functional
Method in brief: (§5)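 JC-1 staining of A549 cells treated for 12 h. CCCP-treated wells, 20 min at 37 °C, served as positive control. Collected cells were incubated with JC-1 solution at 37 °C for 30 min, washed, and analysed by flow cytometry for the fraction with high ΔΨm and for PI-positive cells. Results are mean ± S.E.M. of three replicates.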

A549 [14] = assay: Cell cycle arrest in human A549 cells assessed as accumulation at G1 phase at 8 uM after 12 hrs by RNAse A/ PI staining based flow cytometric analysis (reference value: 67.69%); type: functional; method in brief: as §1
A549 [15] = assay: Induction of apoptosis in human A549 cells assessed as viable cells at 4 uM after 24 hrs by Annexin-V/PI staining based flow cytometry analysis (reference value: 91.4%); type: functional; conditions: A549, 24 h, read-out: Activity
Method in brief: (§6)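 A549 cells seeded overnight at 37 °C, 5% CO2, then exposed to 0, 2, 4, 8 or 12 µM for 24 h (dose series) or 8 µM for 0, 12, 24, 36 h (time series). Harvested, PBS-washed, stained with Annexin V-FITC and PI in binding buffer 15 min at room temperature in the dark, analysed by flow cytometry; three independent experiments.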

A549 [16] = assay: Induction of apoptosis in human A549 cells assessed as late apoptotic cells at 8 uM after 24 hrs by Annexin-V/PI staining based flow cytometry analysis (reference value: 6.55%); type: functional; method in brief: as §6
A549 [17] = assay: Cell cycle arrest in human A549 cells assessed as downregulation of CDK2 expression at 2 to 8 uM by immunoblot analysis; type: functional, cell-based; method in brief: as §2
A549 [18] = assay: Cell cycle arrest in human A549 cells assessed as accumulation at G1 phase at 8 uM after 24 hrs by RNAse A/ PI staining based flow cytometric analysis (reference value: 73.30%); type: functional; method in brief: as §1
A549 [19] = assay: Induction of apoptosis in human A549 cells assessed as late apoptotic cells at 8 uM after 24 hrs by Annexin-V/PI staining based flow cytometry analysis (reference value: 5.69%); type: functional; method in brief: as §6
A549 [20] = assay: Induction of apoptosis in human A549 cells assessed as early apoptotic cells at 8 uM after 24 hrs by Annexin-V/PI staining based flow cytometry analysis (reference value: 1.15%); type: functional
NCI-H460 = assay: Antiproliferative activity against human H460 cells assessed as reduction in cell viability after 24 hrs by MTT assay; type: functional, cell-based; conditions: NCI-H460, 24 h; method in brief: as §4
A549 [21] = assay: Induction of apoptosis in human A549 cells assessed as high mitochondrial membrane potential at 8 uM after 12 hrs by JC-1 staining-based flow cytometric analysis (reference value: 90.6%); type: functional; method in brief: as §5
NCI-H1975 = assay: Antiproliferative activity against human NCI-H1975 cells assessed as reduction in cell viability after 24 hrs by MTT assay; type: functional, cell-based; conditions: NCI-H1975, 24 h; method in brief: as §4

Q: For `CC(C)=CC[C@@H](OC(=O)/C=C\C(=O)c1ccc(F)cc1)C1=CC(=O)c2c(O)ccc(O)c2C1=O`, which Activity (A549 [1]) is on record?
A: 27.9%

Q: What about the Activity (A549 [2]) of the same compound?
A: 24.72%

Q: What about the Activity (A549 [3]) of the same compound?
A: 21.03%

Q: And the Activity (A549 [4])?
A: Active

Q: And the Activity (A549 [5])?
A: Active

Q: What about the CC50 at 24 h [6] of the same compound?
A: 89.2 µM

Q: And the Activity (A549 [7])?
A: 46.55%

Q: What about the Activity (A549 [8]) of the same compound?
A: Active

Q: What about the Activity (A549 [9]) of the same compound?
A: Active

Q: And the Activity (A549 [10])?
A: 39.3%

Q: What about the Activity (A549 [11]) of the same compound?
A: 22.57%

Q: What about the Activity (A549 [12]) of the same compound?
A: 33.75%

Q: What about the Activity (A549 [13]) of the same compound?
A: 67.8%

Q: What about the Activity (A549 [14]) of the same compound?
A: 55.88%

Q: What about the viability at 4 µM (A549 [15]) of the same compound?
A: 71.7%

Q: What about the Activity (A549 [16]) of the same compound?
A: 27.5%

Q: What about the Activity (A549 [17]) of the same compound?
A: Active

Q: And the Activity (A549 [18])?
A: 47.33%

Q: What about the Activity (A549 [19]) of the same compound?
A: 30.5%

Q: What about the Activity (A549 [20]) of the same compound?
A: 35.6%

Q: What about the pIC50 (NCI-H460) of the same compound?
A: 5.25

Q: And the Activity (A549 [21])?
A: 55.8%

Q: And the pIC50 (NCI-H1975)?
A: 5.03
